Our source for the Activity and Ka values is ChEMBL document CHEMBL3763129 (Bioorg Med Chem Lett, 2016).

The test system of data set [1] is BXPC-3. The experiment in a line: Antiproliferative activity against human BxPC3 cells assessed as cell viability at 10 uM after 48 hrs by MTS assay. The data set is classed as functional, cell-based. (In general: Tetrazolium assays rely on reduction of a dye to a coloured formazan, in cell work by metabolically active cells.)
The test system of data set [2] is ASPC1. Description: Antiproliferative activity against human AsPC1 cells assessed as cell viability at 10 uM after 48 hrs by MTS assay. The data set is classed as functional, cell-based.
The test system of data set [3] is MIA PaCa-2. Description: Antiproliferative activity against human MIAPaCa2 cells assessed as cell viability at 10 uM after 48 hrs by MTS assay. It is filed as functional, cell-based.
A short description of data set [4]: Cytotoxicity against human MCF10A cells assessed as cell viability at 10 uM after 48 hrs by MTS assay. The data set is classed as cell-based. To be noted: mcf-10a.
Data set [5] has as its system ASPC1. The experiment in a line: Antiproliferative activity against human AsPC1 cells assessed as cell viability at 0.01 to 10 uM after 48 and 72 hrs by MTS assay. It is filed as functional, cell-based.
Data set [6] concerns BXPC-3. Description: Antiproliferative activity against human BxPC3 cells assessed as cell viability at 0.01 to 10 uM after 48 and 72 hrs by MTS assay. The data set is classed as functional, cell-based.
For data set [7], the system named is MIA PaCa-2. Description: Antiproliferative activity against human MIAPaCa2 cells assessed as cell viability at 0.01 to 10 uM after 48 and 72 hrs by MTS assay. It is filed as functional, cell-based.
Data set [8] in a line: Cytotoxicity against human MCF10A cells assessed as cell viability at 0.01 to 10 uM after 48 and 72 hrs by MTS assay. It is filed as cell-based. To be noted: mcf-10a.
Data set [9] addresses Proto-oncogene tyrosine-protein kinase Src (Homo sapiens) (UniProt P12931). The experiment in a line: Binding affinity to Src kinase SH2 domain (unknown origin) at 100 uM by STD-NMR spectroscopy. An outline of the steps: (§1)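 STD-NMR on recombinant SH2 (SUMO-fusion expressed in E. coli Rosetta2, Ni-purified, tag cleaved) in 100% D2O with trace DMSO-d6; 50 ms Gaussian saturation pulse, saturation and delay times 5.0 s, 16 scans with 720 averages; ligand/protein ratio 5:1 or 20:1 depending on compound.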

The target of data set [10] is T1, Calmodulin/Proto-oncogene tyrosine-protein kinase Src (Homo sapiens) (UniProt P12931+P0DP23). Description: Inhibition of human CaM/Src kinase SH2 domain interaction assessed as apparent association of CaM-Src kinase SH2 domain at 25 fold excess compound concentration by isothermal titration calorimetry. The data set is classed as protein assay. The essentials: (§2)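 ITC at 27°C: SH2 (0.02mM) premixed with compound in DMSO in cell, titrated with CaM (0.2mM, DMSO matched), 20µl per injection, 300 s spacing; both proteins dialyzed overnight in 10mM Bis-Tris pH6.5, 50mM NaCl, 1mM CaCl2, 0.1mM TCEP; recombinant proteins from E. coli, SUMO tag removed.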
In general terms: Isothermal titration calorimetry measures the heat released or taken up as one component is titrated into another.

Data set [11] deals with Calmodulin-1 (Homo sapiens) (UniProt P0DP23). Description: Binding affinity to human calmodulin by isothermal titration calorimetry.
Data set [12] concerns MIA PaCa-2. Description: Cytotoxicity against human MIAPaCa2 cells at 1 to 50 uM after 8 days by calcein-AM staining based fluorescence analysis. It is filed as functional, cell-based. The essentials: (§3)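 3D microtumors: 10K MiaPaCa-2 cells in ice-cold HuBiogel (3 mg/ml), 2 mm beads polymerized 5 min at 37C, cultured up to 14 days in DMEM/10% FBS; compound 1–50 µM added every other day (final 5% FBS, 0.5% DMSO); media or DMSO controls; day 1, 7, 14 Calcein-AM (1.0µM) live imaging; proliferation by CellTiter Glo relative to DMSO; 6–8 beads/group.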

In data set [13] the test system is MIA PaCa-2. The experiment in a line: Cytotoxicity against human MIAPaCa2 cells at 1 to 50 uM after 8 days by CellTiter Glo assay. The data set is classed as functional, cell-based. An outline of the steps:
as §3
(Cellular ATP, detected with luciferase, serves as a proxy for viable cell number.)

The target of data set [14] is Proto-oncogene tyrosine-protein kinase Src (Homo sapiens) (UniProt P12931). The experiment in a line: Binding affinity to Src kinase SH2 domain (unknown origin) at 25 uM by STD-NMR spectroscopy. An outline of the steps:
as §1

Data set [15] concerns the target T1, Calmodulin/Proto-oncogene tyrosine-protein kinase Src (Homo sapiens). Description: Inhibition of human CaM/Src kinase SH2 domain interaction assessed as apparent association of CaM-Src kinase SH2 domain at 10 fold excess compound concentration by isothermal titration calorimetry. The data set is classed as protein assay. The essentials:
as §2

Activity calls are given as the source filed them. The calls are words filed in the database; no cut-off is given here.

With `COc1ccc(-c2n[nH]c(NC(=O)c3cccc(S(=O)(=O)N4CCc5ccccc54)c3)n2)cc1`, the result with BXPC-3 [1], with ASPC1 [2] and with MIA PaCa-2 [3] was Active. Besides, the Activity entry in [4] is recorded as “Toxic”.

Take `OC[C@@H]1O[C@H](n2cnc3c(NCc4ccco4)ncnc32)[C@H](O)[C@@H]1O`: the outcome in the data set with BXPC-3 [1], in the data set with ASPC1 [2], in the data set with MIA PaCa-2 [3], in the data set with ASPC1 [5], in the data set on BXPC-3 [6] and with MIA PaCa-2 [7] was Active. Also, the result in data set [9] was Active. In addition, the Activity result in data set [4] and in data set [8] was “Toxic” in each case. In addition, the Ka in [10] was 2.03 ×10⁶ /M. For the same compound, the outcome in data set [11] was inactive.

For `O=C1COc2ccc(C(=O)/C=C/c3cc(F)cc4c3OCOC4)cc2N1`, the result in the data set on BXPC-3 [1], in the data set with ASPC1 [2], with MIA PaCa-2 [3], with MIA PaCa-2 [12] and in the data set on MIA PaCa-2 [13] was Active. For the same compound, the Activity entry in data set [4] is reported as “Toxic”. The outcome in data set [11] was inactive.

`O=C(Nc1ccc(C(=O)O)cc1)Nc1ccc(-c2nc(N3CCOCC3)nc(N3CCOCC3)n2)cc1`: the outcome in the data set with BXPC-3 [1], in the data set on ASPC1 [2], with MIA PaCa-2 [3], in the data set with ASPC1 [5], in the data set on BXPC-3 [6] and in the data set with MIA PaCa-2 [7] was Active. In addition, in data set [14], the result was Active. The Activity result in [4] and in data set [8] was “Toxic” each time. For the same compound, the Ka in data set [15] is 2.49 ×10⁶ /M. Also, the result in [11] was inactive.

Turning to `N#Cc1ccc(Cc2cnc(NC(=O)CCc3ccc4c(c3)OCO4)s2)cc1`, the result in the data set on BXPC-3 [1], in the data set on ASPC1 [2] and in the data set with MIA PaCa-2 [3] was Active. The Activity entry in [4] is given as “Toxic”.

With `CC/C(=C(\c1ccccc1)c1ccc(OCCN(C)C)cc1)c1ccccc1`, the result with BXPC-3 [1], in the data set on ASPC1 [2] and in the data set with MIA PaCa-2 [3] was Active.

As for `Cc1ccc(Cc2cnc(NC(=O)c3ccc(-n4ccnc4)cc3)s2)cc1`, the result in the data set with BXPC-3 [1], with ASPC1 [2] and with MIA PaCa-2 [3] was Active.

`Cc1nc2ccccn2c1-c1csc(Nc2ccc(C(=O)O)cc2)n1`: the outcome in the data set on BXPC-3 [1], in the data set on ASPC1 [2] and in the data set on MIA PaCa-2 [3] was Active. For the same compound, the Activity result in [4] was “Toxic”. Besides, the outcome in data set [11] was inactive.
